The values that follow come from ChEMBL document CHEMBL3244215, “Fluorinated pyrimidine nucleosides. 3. Synthesis and antitumor activity of a series of 5'-deoxy-5-fluoropyrimidine nucleosides” (J Med Chem, 1979).

SMILES strings stand for the structures. Calls of active or inactive are those of the source. No cut-off for these calls is given here.

Data set [1] deals with Sarcoma-180. Nature of the data set: Antitumor activity against mouse Sarcoma 180 cells allografted in CD1 mouse at 200 mg/kg, ip qd administered shortly post implantation continued for 8 days relative to vehicle-treated control. It is filed as functional, organism-based. Also noted: dose 200 mg/kg. An outline of the steps:
(§1)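 Compounds dissolved or suspended in H2O, given ip as 1.0 mL shortly after tumor implantation, then daily to eight doses in total. Mice killed 8 days after implantation; tumors excised and weighed. Mean tumor weight of treated mice (T) compared with that of H2O-treated controls (C), expressed as C/T index.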

Data set [2] has as its system Sarcoma-180. Nature of the data set: Antitumor activity against mouse Sarcoma 180 cells allografted in CD1 mouse at 100 mg/kg, ip qd administered shortly post implantation continued for 8 days relative to vehicle-treated control. It counts as functional, organism-based. Also noted: dose 100 mg/kg. The method in brief: as §1
Data set [3] deals with Mus musculus. Nature of the data set: Toxicity in mouse in po dosed CD1 mouse assessed as leukopenia administered once daily starting shortly post implantation continued for 8 days relative to vehicle-treated control. It is filed as organism-based. Conditions: in vivo, 192 h.
Data set [4] relates to Mus musculus. Kind of data set: Toxicity in mouse in po dosed CD1 mouse assessed as change in body weight administered once daily starting shortly post implantation continued for 8 days relative to vehicle-treated control. It is filed as organism-based. As to conditions: in vivo, 192 h.
For data set [5], the system named is Sarcoma-180. Kind of data set: Antitumor activity against mouse Sarcoma 180 cells allografted in CD1 mouse at 12.5 mg/kg, ip qd administered shortly post implantation continued for 8 days relative to vehicle-treated control. Also noted: dose 12.5 mg/kg. It is filed as functional, organism-based. The method in brief:
as §1

Data set [6] deals with Sarcoma-180. Nature of the data set: Antitumor activity against mouse Sarcoma 180 cells allografted in CD1 mouse at 25 mg/kg, ip qd administered shortly post implantation continued for 8 days relative to vehicle-treated control. Also noted: dose 25 mg/kg. It is filed as functional, organism-based. An outline of the steps:
as §1

Data set [7] deals with Sarcoma-180. Kind of data set: Antitumor activity against mouse Sarcoma 180 cells allografted in CD1 mouse at 3.12 to 800 mg/kg, ip qd administered shortly post implantation for 8 days relative to vehicle-treated control. It is filed as functional, organism-based.
The test system of data set [8] is Sarcoma-180. Kind of data set: Antitumor activity against mouse Sarcoma 180 cells allografted in CD1 mouse at 50 mg/kg, ip qd administered shortly post implantation continued for 8 days relative to vehicle-treated control. It is filed as functional, organism-based. Also noted: dose 50 mg/kg. The method in brief:
as §1

Data set [9] relates to Sarcoma-180. Kind of data set: Antitumor activity against mouse Sarcoma 180 cells allografted in CD1 mouse at 20 mg/kg, ip qd administered shortly post implantation continued for 8 days relative to vehicle-treated control. It is filed as functional, organism-based. Also noted: dose 20 mg/kg. An outline of the steps: as §1
The test system of data set [10] is Sarcoma-180. Kind of data set: Antitumor activity against mouse Sarcoma 180 cells allografted in CD1 mouse at 40 mg/kg, ip qd administered shortly post implantation continued for 8 days relative to vehicle-treated control. It is filed as functional, organism-based. Also noted: dose 40 mg/kg. The method in brief:
as §1

In the case of `C[C@H]1O[C@@H](n2ccc(=O)[nH]c2=O)[C@H](O)[C@@H]1O`, in the data set with Sarcoma-180 [1], the outcome was inactive.

Regarding `C[C@H]1O[C@@H]2[C@@H](Oc3nc(=O)c(F)cn32)[C@@H]1O`, in the data set on Sarcoma-180 [1], the outcome was inactive.

Consider `C[C@H]1O[C@@H](n2cc(F)c(=O)[nH]c2=O)[C@@H](O)[C@H]1O`, for which, in the data set with Sarcoma-180 [2], the result was inactive.

In the case of `C[C@H]1O[C@@H](n2cc(F)c(N)nc2=O)[C@@H](O)[C@@H]1O`, the outcome in the data set with Sarcoma-180 [2] was inactive.

`C[C@H]1O[C@@H](n2ccc(N)nc2=O)[C@H](O)[C@@H]1O`: the result in the data set on Sarcoma-180 [1] was inactive.

Take `O=c1[nH]c(=O)n([C@H]2C[C@H](O)[C@@H](CO)O2)cc1F` [FLOXURIDINE]: the Activity entry in the data set with Mus musculus [3] and in the data set with Mus musculus [4] was “Toxic” in each case.

Consider `C[C@H]1O[C@@H](n2cc(F)c(=O)[nH]c2=O)[C@@H]2OC(C)(C)O[C@@H]21`, for which the result in the data set on Sarcoma-180 [1] was inactive.

For the compound `C[C@H]1O[C@@H](n2cc(F)c(N)nc2=O)[C@H]2O[C@H]21`, in the data set on Sarcoma-180 [1], the outcome was inactive.

On to `C=C1O[C@@H](n2cc(F)c(=O)[nH]c2=O)[C@H](O)[C@@H]1O`, for which the result with Sarcoma-180 [2] was inactive.

For `C[C@@H]1O[C@@H](n2cc(F)c(=O)[nH]c2=O)[C@H](O)[C@@H]1O`, in the data set on Sarcoma-180 [2], the outcome was inactive.

For the compound `C[C@H]1O[C@@H](n2cc(F)c(=O)[nH]c2=O)[C@H](O)[C@@H]1O` [DOXIFLURIDINE], the Activity result with Mus musculus [3] and with Mus musculus [4] was “Toxic” each time. In the data set with Sarcoma-180 [5], the outcome was inactive. For the same compound, the result in the data set with Sarcoma-180 [6], in the data set on Sarcoma-180 [7], in the data set on Sarcoma-180 [1], in the data set on Sarcoma-180 [8] and with Sarcoma-180 [2] was Active.

Turning to `C[C@H]1O[C@@H](n2cc(F)c(=O)[nH]c2=O)[C@@H](O)[C@@H]1O`, the result in the data set on Sarcoma-180 [2] was inactive.

As to `C[C@H]1O[C@@H](n2cc(F)c(N)nc2=O)[C@H](O)[C@@H]1O`, the result in the data set with Sarcoma-180 [5] was inactive. The outcome with Sarcoma-180 [6], in the data set with Sarcoma-180 [1], in the data set on Sarcoma-180 [8] and in the data set with Sarcoma-180 [2] was Active.

Consider `C[C@H]1O[C@@H]2[C@@H](Oc3nc(N)c(F)c[n+]32)[C@@H]1O`, for which the outcome with Sarcoma-180 [9] was inactive. The result in the data set with Sarcoma-180 [10], with Sarcoma-180 [1] and in the data set with Sarcoma-180 [2] was Active.
